Screens from PubChem BioAssay.
TRPC6 inh: mouse TRPC6 channel inhibition; HEK293-TRPC6, membrane potential dye, ACh-evoked depolarization; stronger effect = lower value; B-score at 10 µM; hit rate 1.1% among 310,000;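 active = B-score under library mean minus 3 SD, initial fluorescence not abnormally high, positive integrated signal ratio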;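 also: B-score derived from integrated fluorescence ratio over the kinetic read; more negative B-score means stronger inhibition of depolarization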
TRPC4 act: TRPC4 (mouse) channel activation; HEK293 TRPC4beta/mu-opioid, Fluo4 calcium fluorescence; stronger effect = higher value; B-score at 10 µM; AID 2237; Q9QUQ5; hit rate 0.49% among 310,000;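 active = B-score above 5 SD of library B-scores, and initial fluorescence ratio not above library mean plus 5 SD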;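 also: positive B-score marks a calcium rise read as TRPC4 activation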
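Incubation: 45 min room-temperature Fluo4 loading, 110 s read / System: HEK293 cells stably co-expressing mouse TRPC4beta and mu-opioid receptor / Signal: Fluo4 fluorescence, kinetic / Control set: buffer (low) and maximal DAMGO (high) / Measure: integrated baseline-normalised fluorescence ratio, converted to per-well B score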
TRPC4 block: blocks the mouse TRPC4 cation channel; Q9QUQ5; HEK293 TRPC4beta/mu-opioid, DAMGO-evoked Fluo4 calcium flux; stronger effect = lower value; B-score at 10 µM; hit rate 0.39% among 300,000;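 active = B-score over 3 SD under the library average, no early fluorescence shift, positive overall ratio signal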
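Signal: kinetic Fluo4 fluorescence imaging of calcium influx. Material: stable TRPC4beta/mu-opioid receptor HEK293 cells. Probe or stimulus: DAMGO in two steps, submaximal then maximal.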
Kir21 inh: Kir2.1 (mouse) channel inhibition; P35561; B-score at 10 µM; HEK293-Kir2.1, FluxOR thallium flux fluorescence; stronger effect = lower value; hit rate 0.85% among 310,000;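 active = fluorescence ratio B-score at or below minus 3 SD of library scores, with starting-brightness B-score within 2 SD, cut at about -4.2 in these data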;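 also: channel flux triggered by added potassium and thallium sulfate stimulus; B-score of peak minus minimum fluorescence over baseline after thallium stimulus; more negative B-score means stronger Kir2.1 block with less thallium influx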
Target sequence (P35561 whole entry, looked up): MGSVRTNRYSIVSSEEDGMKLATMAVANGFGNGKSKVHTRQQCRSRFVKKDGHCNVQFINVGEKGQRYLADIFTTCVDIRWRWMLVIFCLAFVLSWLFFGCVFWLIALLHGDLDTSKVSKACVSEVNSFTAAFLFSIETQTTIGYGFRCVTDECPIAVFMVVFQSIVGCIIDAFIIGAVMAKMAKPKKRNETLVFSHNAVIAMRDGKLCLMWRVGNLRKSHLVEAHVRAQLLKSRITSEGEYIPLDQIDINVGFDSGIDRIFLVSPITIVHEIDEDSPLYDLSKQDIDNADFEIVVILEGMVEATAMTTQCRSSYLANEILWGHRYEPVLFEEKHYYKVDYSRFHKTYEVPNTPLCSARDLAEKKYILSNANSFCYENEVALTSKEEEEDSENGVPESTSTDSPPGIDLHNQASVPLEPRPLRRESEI
TRPC6 activator: activators of mouse TRPC6 channel; Q61143; HEK293-TRPC6 membrane potential dye fluorescence; stronger effect = higher value; B-score at 10 µM; hit rate 0.13% among 310,000; AID 2550;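 active = B-score of the integrated fluorescence ratio above library mean plus 3 SD, and starting fluorescence ratio within library mean plus 5 SD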;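 also: higher score means more depolarization so channel activation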
TRPC4 potent: allosteric potentiators of mouse TRPC4 channel; Q9QUQ5; HEK293 TRPC4beta/mu-opioid, DAMGO EC20, Fluo-4 Ca2+ flux; stronger effect = higher value; B-score at 10 µM; hit rate 0.42% among 310,000;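 active = B-score of calcium response area above 5 SD of library B-scores, with initial fluorescence ratio within 5 SD of library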;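 also: B-score of integrated fluorescence ratio over time as area under calcium response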
TRPC4 sel inh 2: mouse TRPC4 off-target activity of TRPC6 inhibitors, second screen | shares compounds with TRPC6 inh | HEK293 TRPC4/MOR, membrane potential dye fluorescence; channel activated by saturating DAMGO dose | inhibition, % at 10 µM | hit rate 42% among 920 | AID 2776;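 active = compounds whose fluorescence signal differed from control wells by over 3 SD, either direction, in both duplicate plates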
TRPC4 spec: mouse TRPC4 off-target activity of TRPC6 inhibitors; shares compounds with TRPC6 inh; HEK293 TRPC4/mu-opioid, membrane potential fluorescence; activity change, negative = inhibition, % at 10 µM; hit rate 61% among 920;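 active = rise or fall in signal beyond 3 SD of buffer-only wells in both replicate plates, either sign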;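 also: integrated kinetic ratio of fluorescence range over baseline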
HEK293 MPD ctr 2-1: parental HEK293 nonspecific activity of TRPC6 inhibitors, second screen; parental HEK293 membrane potential dye fluorescence; maximal acetylcholine challenge after compound addition; shares compounds with TRPC6 inh; signal change vs control, % at 10 µM; hit rate 31% among 920;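 active = membrane potential signal moving either way by over 3 SD of the maximum-effect control, in both duplicate plates, meaning non-specific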
HEK293 MPD ctr-1: parental HEK293 nonspecific activity of TRPC6 inhibitors. membrane potential signal change, % at 10 µM. hit rate 60% among 920. parental HEK293 membrane potential dye fluorescence. shares compounds with TRPC6 inh;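 active = membrane potential signal shifting up or down by more than 3 SD of buffer-only wells, on both duplicate plates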
HEK293 MPD ctr-2: parental HEK293 nonspecific activity of TRPC6 modulators. shares compounds with TRPC6 inh. membrane potential dye fluorescence. membrane potential signal change, % at 10 µM. hit rate 51% among 2,400;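 active = membrane potential signal moves up or down beyond 5 SD from buffer-only wells, on both duplicate plates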
HEK293 MPD ctr 2-2: parental HEK293 nonspecific activity of TRPC6 modulators, second screen; inhibition, % at 10 µM; hit rate 14% among 2,400; membrane potential dye fluorescence; after compound, maximal acetylcholine stimulation; shares compounds with TRPC6 inh;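 active = membrane potential signal drops by more than 5 SD from the mean control signal, in both duplicate plates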;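 also: plate controls were acetylcholine ECmax control wells for no effect and buffer only wells for full effect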
TRPC4 ctr mod: selectivity of TRPC6 modulators against mouse TRPC4. shares compounds with TRPC6 inh. HEK293 TRPC4/mu-opioid, membrane potential fluorescence. AID 488927. percent change from control (negative = decrease, positive = increase), % at 10 µM. hit rate 69% among 2,400;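 active = membrane potential signal moved up or down beyond 5 SD of buffer control wells, in both duplicate plates, actives on both sides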;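 also: plate controls were assay buffer wells for no effect and DAMGO maximal-effect wells for full effect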
TRPC4/MOR inh 2: second check of whether TRPC6 modulators also affect mouse TRPC4; AID 488928; shares compounds with TRPC6 inh; hit rate 55% among 2,400; HEK293 TRPC4/mu-opioid, membrane potential dye fluorescence; stimulated with maximal-effect DAMGO; inhibition, % at 10 µM;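 active = drop in membrane potential signal beyond 5 SD of the control wells in both duplicate plates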;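 also: TRPC4 counter screen for TRPC6 hits run under conditions tuned for TRPC6 not TRPC4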
TRPC6 inh conf: mouse TRPC6 inhibitor confirmation. shares compounds with TRPC6 inh. HEK293-TRPC6, membrane potential dye, ACh-evoked depolarization. inhibition, % at 10 µM. hit rate 43% among 3,300. AID 488960;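 active = fluorescence ratio falls more than 5 SD below the full-stimulation control mean, in both duplicate runs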;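 also: integrated fluorescence ratio of peak minus minimum over baseline after agonist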
TRPC6 act confirm: confirmation of mouse TRPC6 activators; shares compounds with TRPC6 inh; HEK293-TRPC6 membrane potential dye fluorescence, FDSS; activation, % at 10 µM; hit rate 11% among 2,800; AID 488961;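 active = ratio signal rise beyond 5 SD above unstimulated control wells' mean, seen in both duplicate runs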;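 also: plate controls were buffer EC0 wells for no effect and acetylcholine ECmax response for full effect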
* hit, by the source's call; i = inactive; / = no result given. This is a sample that favours compounds with a hit; in the whole collection about 2.9% have one here.

SMILES | TRPC6 inh | TRPC4 act | TRPC4 block | Kir21 inh | TRPC6 activator | TRPC4 potent | HEK293 MPD ctr-2 | HEK293 MPD ctr 2-2 | TRPC4 ctr mod | TRPC4/MOR inh 2 | TRPC6 inh conf | TRPC6 act confirm | others
CN(C)CCCNC1CS(=O)(=O)CC1O (centres undefined) | -7.2* | i | i | -0.03 | i | i | / | / | / | / | i | i | TRPC4 sel inh 2=i;TRPC4 spec=i;HEK293 MPD ctr 2-1=i;HEK293 MPD ctr-1=i
CCOc1ccc(CC(C(=O)NN)C(=O)NN)cc1CN(C)C | i | i | i | -1.5 | i | i | / | / | / | / | / | /
O=C(c1ccc(Cl)s1)N1CCN(C23CC4CC(CC(C4)C2)C3)CC1 | i | i | i | 0.19 | i | i | / | / | / | / | / | /
CC(C(=O)Nc1cccnc1)c1ccc([N+](=O)[O-])cc1 (centres undefined) | i | i | i | -0.02 | i | i | / | / | / | / | / | /
COCCn1c(SCC(=O)N(C(C)C)C(C)C)nnc1-c1cc2ccccc2cc1O | -5.1* | i | i | 1.5 | i | i | i | i | i | i | 42%* | /
COc1ccc(S(=O)(=O)NCC2CCCN(C(=O)C=C(C)C)C2)cc1 (centres undefined) | i | i | i | 1 | i | i | / | / | / | / | / | /
O=C(NCc1cccnc1)c1cnn2ccccc12 | i | i | i | 0.9 | i | i | / | / | / | / | / | /
OC(CNC1Cc2ccccc2C1)c1ccccc1 (centres undefined) | i | i | i | 1.4 | i | i | / | / | / | / | / | /
COc1ccc(S(=O)(=O)Nc2cc(S(=O)(=O)c3ccccc3)c(O)cc2C)cc1 | i | i | i | -0.01 | i | i | / | / | / | / | / | /
C=CCNCc1ccc(C(=O)NCCCCCCC)cc1[N+](=O)[O-] | -7* | i | / | -0.78 | i | i | / | / | / | / | i | i | TRPC4 sel inh 2=75%*;TRPC4 spec=-11%*;HEK293 MPD ctr 2-1=i;HEK293 MPD ctr-1=-160%*
CSc1ccc(S(=O)(=O)N2CCN(Cc3ccc4c(c3)OCO4)CC2)cc1 | -5* | i | i | -0.22 | i | i | i | i | i | i | 40%* | i
COc1ccc(CNc2ncnc3cc(OC)c(OC)cc23)cc1OC | i | i | i | 1.1 | i | i | / | / | / | / | / | /
CCOC(=O)C1=NN(c2ccccc2)C2=NC(C)=C(C(=O)OC)C(c3cccs3)N12 (centres undefined) | i | i | i | 0.75 | i | i | / | / | / | / | / | /
O=C1c2ccccc2NC(c2ccc(Cl)cc2Cl)N1Cc1ccccc1 (centres undefined) | i | i | i | -0.59 | i | i | / | / | / | / | / | /
COc1ccccc1N1CCN(C(=O)CSc2nc(C)cc(=O)[nH]2)CC1 | -6.9* | i | i | 0.81 | i | i | / | / | / | / | i | i | TRPC4 sel inh 2=i;TRPC4 spec=i;HEK293 MPD ctr 2-1=i;HEK293 MPD ctr-1=i
COc1ccc(OCCCn2ccnc2)cc1 | i | i | i | -0.11 | i | i | / | / | / | / | / | /
Cc1cc(C)n2nc(C(=O)Nc3ccc(S(=O)(=O)N(C)C)cc3)nc2n1 | -6* | i | i | 0.12 | i | i | -247%* | i | -41%* | 36%* | i | i
O=C(O)CCCCCN1C(=O)C(O)=C(C(=O)/C=C/c2ccccc2)C1c1cccc([N+](=O)[O-])c1 (centres undefined) | i | i | i | 0.93 | 17* | i | i | i | 9.5%* | i | i | 39%*
CCN(CC)CCNC(=O)c1ccc(Cl)c(S(=O)(=O)Nc2ccc(Cl)cc2)c1 | i | i | i | 0.05 | i | i | / | / | / | / | / | /
CCOc1ccc(S(=O)(=O)N2CCN(C)CC2)c(C)c1C | i | i | i | -1.3 | i | i | / | / | / | / | / | /
O=C(C[n+]1cccc2ccccc21)c1ccccc1 | i | i | i | 0.48 | i | i | / | / | / | / | / | /
Cc1cc(C)c(OCCCCN2CCNCC2)c(C)c1 | -5.7* | i | i | -1.7 | i | i | i | i | i | 54%* | 44%* | /
O=C(O)c1cc2nccc(-c3ccco3)n2n1 | i | i | i | -1 | i | i | / | / | / | / | / | /
CCCCOc1ccc(CSCCN)cc1Cl | -6.2* | i | i | -3.8 | i | i | i | i | i | 59%* | 45%* | i
CCOC(=O)CNS(=O)(=O)c1ccc(S(=O)(=O)N2CCCC2)cc1 | -7.8* | i | i | 0.35 | i | i | / | / | / | / | i | i | TRPC4 sel inh 2=i;TRPC4 spec=i;HEK293 MPD ctr 2-1=i;HEK293 MPD ctr-1=i
CCN(CC)c1ccc(/C=C(/C#N)C(=O)NCc2ccccc2)o1 | i | i | i | -3.3 | 19* | i | 590%* | i | 183%* | i | i | 132%*
CCCCn1cc([N+](=O)[O-])nc1C | i | i | i | 0.22 | i | i | / | / | / | / | / | /
Cc1ccc(C(=O)N2CCN(Cc3ccc4c(c3)OCO4)CC2)c(Cl)c1 | i | i | i | 0.15 | i | i | / | / | / | / | / | /
CCN1CCN(c2c(Cl)cccc2NC(=O)c2ccc([N+](=O)[O-])cc2)CC1 | -5.9* | 99* | i | -0.28 | i | i | -225%* | i | -34%* | 63%* | i | i
